APJ agonist: APJ receptor agonism; activation, % at 20 µM; hit rate 0.11% among 330,000; CHO-K1 APJ PathHunter beta-arrestin, luminescence; 0% DMSO wells, 100% apelin; P35414;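 active = activation more than six SD over the plate average, tested at 20 µM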;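 also: 0% = DMSO alone and 100% = apelin-13 at 10 nM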
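Assay system: engineered CHO-K1 APJ arrestin reporter cells; Amount: 1000 CHO-K1 reporter cells seeded per well; Dosing: one dose, 20 µM compound, 1% DMSO; Times: compound stimulation 90 min at 25 °C, detection 60 min; Measured by: luminescent beta-gal fragment complementation, chemiluminescent substrate; Read-out: APJ–arrestin association signal; Controls: DMSO vs Apelin-13 10 nM.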
APJ antagonist: blocks the human apelin receptor APJ | inhibition, % at 20 µM | hit rate 0.32% among 330,000 | P35414 | CHO-K1 APJ beta-arrestin complementation, luminescence;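 active = inhibition above about 40% at 20 µM, limit read from the data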;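 also: cells challenged with 10 nM apelin-13 agonist together with compound; plate controls were apelin-13 plus DMSO wells for no effect and DMSO wells lacking apelin-13 for full effect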
EBI2 block: EBI2 (human) antagonism | P32249 | EBI2 beta-arrestin recruitment, luminescence, 7a,25-OHC stimulated | AID 651636 | hit rate 0.81% among 360,000 | inhibition, % at 5 µM; in the data active = inhibition above about 38%;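 also: enzyme fragment complementation signal reports receptor beta-arrestin coupling in cells; 0% = agonist plus DMSO wells and 100% = wells without agonist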
Target sequence (P32249 whole entry, looked up, the tested form may be a part): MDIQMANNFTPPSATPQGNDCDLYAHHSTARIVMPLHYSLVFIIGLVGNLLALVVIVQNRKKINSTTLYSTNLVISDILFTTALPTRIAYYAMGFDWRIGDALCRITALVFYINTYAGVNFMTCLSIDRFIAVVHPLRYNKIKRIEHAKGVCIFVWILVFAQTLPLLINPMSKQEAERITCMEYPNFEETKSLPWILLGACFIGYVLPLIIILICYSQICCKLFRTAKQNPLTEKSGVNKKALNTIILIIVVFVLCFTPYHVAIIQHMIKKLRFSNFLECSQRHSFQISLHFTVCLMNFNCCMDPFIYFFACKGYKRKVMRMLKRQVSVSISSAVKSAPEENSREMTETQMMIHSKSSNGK
CCR6 antag: antagonists of human CCR6 receptor; P51684; CHO-K1 CCR6 PathHunter beta-arrestin, luminescence, CCL20-stimulated; inhibition, % at 20 µM; hit rate 0.49% among 340,000;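 active = compounds whose inhibition of the agonist-driven luminescence signal at 20 µM reaches about 50%, limit read from the data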;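 also: cells stimulated with CCL20 at 14 nM final; plate controls were DMSO with CCL20 for no effect and DMSO without agonist for full effect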
CXCR6 block: blocks human CXCR6 beta-arrestin recruitment; O00574; CHO-K1 PathHunter CXCR6 beta-arrestin, luminescence; inhibition, % at 20 µM; hit rate 0.36% among 360,000; AID 602244; in the data active = inhibition above about 34%, passing the limit was not always enough;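 also: antagonist mode with CXCL16 agonist at 10 nM final; 0% = 10 nM CXCL16 with DMSO and 100% = unstimulated wells without agonist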
EBI2 antag conf: EBI2 (human) antagonism, single concentration confirmation; shares compounds with EBI2 block; EBI2 beta-arrestin luminescence, 7a,25-OHC antagonism; inhibition, % at 5 µM; hit rate 29% among 2,400;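 active = inhibition of at least 50%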
EBI2 agonist: activates EBI2, counter-screen for EBI2 antagonists; shares compounds with EBI2 block; EBI2-expressing cells, agonist mode, luminescence, 60 min; 0% vehicle, 100% 7α,25-dihydroxycholesterol control; activation, % at 5 µM; 2,400 tested, under 10 active; AID 652000;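 active = activation of at least 50%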
bGal cs: beta-galactosidase inhibition counter-screen | shares compounds with EBI2 block | purified beta-galactosidase, luminescent Galacton Star, 15 min | inhibition, % at 5 µM | hit rate 1% among 2,400 | AID 652176;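 active = replicate-average signal at least 3 plate SD below neutral wells, shown as high inhibition, flagging enzyme-inhibiting false positives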;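 also: 0% = DMSO wells with enzyme and 100% = wells lacking enzyme; higher means stronger loss of beta-gal luminescence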
* hit, by the source's call. The list is not random: actives were taken first. Their share in the collection is about 1.5%.

For COc1ccc(-c2csc(NC(=S)NC(=O)c3ccco3)n2)cc1Br the results were APJ agonist -1, APJ antagonist 10, EBI2 block 5, CCR6 antag 15 and CXCR6 block 12.
`CC(=O)c1ccc(OCCCC(=O)N2CCN(S(=O)(=O)c3cccs3)CC2)cc1` gave APJ agonist 7, APJ antagonist -2, EBI2 block 49*, CCR6 antag 5, CXCR6 block -4, EBI2 antag conf 48, EBI2 agonist -1 and bGal cs -14.
Cc1cccc(C)c1NC(=O)C(C1CC1)n1c(-c2ccc(C(F)(F)F)cc2)nc2ccccc21 (stereo not drawn) was read as EBI2 block 6.
CCc1ccc(NC(=O)N2CCC(c3ccccc3)C2)cc1 (stereo not drawn) was read as APJ agonist -6, APJ antagonist -2, EBI2 block 83*, CCR6 antag 17, CXCR6 block 0, EBI2 antag conf 63*, EBI2 agonist 0 and bGal cs 6.
Screening COc1cc(CCC(=O)Nc2ccc(C)c(S(=O)(=O)N3CCCCCC3)c2)cc(OC)c1OC returned APJ agonist 0, APJ antagonist -11, EBI2 block 6, CCR6 antag -13 and CXCR6 block -10.
N#Cc1ccc(C(=O)N2CCN(S(=O)(=O)c3ccc(Cl)s3)CC2)cc1 was read as APJ agonist 3, APJ antagonist 32, EBI2 block 56*, CCR6 antag 20, CXCR6 block -5, EBI2 antag conf 31, EBI2 agonist 0 and bGal cs 7.
Screening Cc1ccc(C)c(N/C=C(\C#N)c2nc3ccccc3o2)c1 returned APJ agonist 1, APJ antagonist 3, EBI2 block -5, CCR6 antag 3 and CXCR6 block -8.
Screening COc1cc(-c2nnc(SCc3ccccc3Cl)o2)cc(OC)c1OC returned APJ agonist -3, APJ antagonist 28, EBI2 block 36, CCR6 antag 18 and CXCR6 block 5.
CCOc1ccc(C(=O)C2CCN(C(=O)c3ccc([N+](=O)[O-])cc3)CC2)cc1 was read as APJ agonist 1, APJ antagonist -28, EBI2 block 84*, CCR6 antag -4, CXCR6 block -13, EBI2 antag conf 53*, EBI2 agonist -1 and bGal cs -5.
`COc1cccc(/C=C/C(=O)c2ccc(NS(=O)(=O)c3ccc(C)cc3)cc2)c1` gave APJ agonist -3, APJ antagonist 16, EBI2 block 62*, CCR6 antag 23, CXCR6 block 16, EBI2 antag conf 45, EBI2 agonist 0 and bGal cs 6.
For O=C(c1ccc2ncsc2c1)N1CCN(c2cccc(C(F)(F)F)c2)CC1 the results were APJ agonist 8, APJ antagonist 14, EBI2 block 54*, CCR6 antag -2, CXCR6 block -1, EBI2 antag conf 13, EBI2 agonist 0 and bGal cs -10.
For COc1ccc(NC(=O)Nc2ncn(Cc3cccc(C(F)(F)F)c3)n2)cc1OC the results were APJ agonist 6, APJ antagonist 3, EBI2 block 3, CCR6 antag -7 and CXCR6 block -3.
Cc1nc(CS(=O)(=O)c2ccccc2)cc(Sc2ccc(Cl)cc2)n1 was read as APJ agonist -1, APJ antagonist -4, EBI2 block 46*, CCR6 antag 26, CXCR6 block -1, EBI2 antag conf 29, EBI2 agonist -1 and bGal cs -11.
`S=C1NCCc2ccccc2C1c1ccccc1` (stereo not drawn) gave APJ agonist -5, APJ antagonist 19, EBI2 block -1, CCR6 antag 31 and CXCR6 block 12.
Cc1c(C(=O)N2CCN(c3ncccn3)CC2)oc2ccc(Cl)cc12 was read as APJ agonist -3, APJ antagonist -2, EBI2 block 56*, CCR6 antag 8, CXCR6 block -7, EBI2 antag conf 47, EBI2 agonist 0 and bGal cs 1.
For CC(NC(=O)C1CCN(C(=O)Nc2ccccc2)CC1)c1ccc(Cl)cc1 (stereo not drawn) the results were APJ agonist -1, APJ antagonist 3, EBI2 block 46*, CCR6 antag 5, CXCR6 block -4, EBI2 antag conf 32, EBI2 agonist 2 and bGal cs 2.
CC1(c2nnc(-c3ccc(Cl)cc3)o2)CC(c2c(Cl)cccc2Cl)=NO1 (stereo not drawn) was read as APJ agonist -6, APJ antagonist 8, EBI2 block 52*, CCR6 antag 7, CXCR6 block -14, EBI2 antag conf 60*, EBI2 agonist 0 and bGal cs -18.
`CC(C)Nc1nc(NCCOc2ccccc2Cl)c2sc(-c3ccccc3)cc2n1` gave EBI2 block 52*, CXCR6 block 9, EBI2 antag conf 30, EBI2 agonist 0 and bGal cs -15.
Screening CN(C)C(=O)C[C@@H]1CC[C@@H](NC(=O)C2CCC2)[C@@H](CO)O1 returned EBI2 block -9.
For COc1cc2nc(C3CCC3)nc(N3CCN(c4ccccc4OC)CC3)c2cc1OC the results were APJ agonist 3, APJ antagonist -7, EBI2 block 46*, CCR6 antag 14, CXCR6 block 9, EBI2 antag conf 36, EBI2 agonist 2 and bGal cs -6.
For Cc1cc(C)nc(SCC(=O)Nc2nonc2N)n1 the results were APJ agonist -1, APJ antagonist -15, EBI2 block 10, CCR6 antag 3 and CXCR6 block -2.
For CCC1(C)Cc2ccccc2-c2nc(-c3ccccc3)oc(=O)c21 (stereo not drawn) the results were APJ agonist -8, APJ antagonist 2, EBI2 block 7, CCR6 antag 11 and CXCR6 block 8.
For O=C(COc1ccc2ccccc2c1Br)N1CCCC1 the results were APJ agonist 0, APJ antagonist -24, EBI2 block 2, CCR6 antag -12 and CXCR6 block 3.
`CCCS(=O)(=O)NC(=O)C1(C)CCCN(C(=O)c2c(F)ccc(C)c2F)C1` (stereo not drawn) gave EBI2 block -6 and CXCR6 block 1.

Compound activity as filed in PubChem.
